Source: PubChem BioAssay (several laboratories)
The full list was thinned out, with hits kept by preference.
p-CIP stab down: p/CIP-EGFP fusion destabilizers, primary screen, fluorescence, F442A cells. 16 h. decrease of EGFP signal, % at 10 µM. 290,000 tested, 0.01% active;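 active = EGFP signal decrease of at least 30% at 10 µM or well 3 SD below plate mean, unless failing retest; inactive = the rest, including hits failing retest or dose response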
Dynein cargo inh: inhibitors of GR-EGFP nuclear translocation, primary screen, dynein cargo transport inhibitor project, imaging, high-content, 3617.4 mouse cells | test concentration mostly 20 µM; stimulated with dexamethasone, 1 µM; active compounds read low | z-score, hits read low | 220,000 tested, 0.47% active;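 active = plate z-score of nuclear minus cytoplasmic receptor signal below a set negative limit, without overly bright fluorescence or cell loss, cut at about -3.5 in these data, passing the limit was not always enough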;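 note: z-score of nuclear minus cytoplasmic ring GR-EGFP intensity difference per well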
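Also added: dexamethasone, 1.0 µM final. Medium: tet-free, stripped-serum medium. Detection: fixed, Hoechst-stained cells imaged at 10x for EGFP. Read-out: nuclear-to-cytoplasmic GR-EGFP distribution per well. Times: induction 48 h, compound 1 h, agonist 30 min.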
Cl transport mod: KCC2 cotransporter modulators, thallium flux, primary screen, cell-based, HEK293 KCC2, FluoZin-2 fluorescence, MLSMR. Solute carrier family 12 member 5 (Homo sapiens), Q9H2X9. KCC2 cells, thallium flux FluoZin-2 fluorescence. B-score of Tl+ flux slope (higher = more flux/activation; lower = inhibition) at 10 µM. 190,000 tested, 2.2% active. AID 1456, 2008;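 active = thallium flux slope and its plate-corrected score both differing from the plate sample mean at a set confidence after two filtering rounds, in either direction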;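 note: slope of fluorescence scaled to starting intensity during 10 to 20 s after thallium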
Target sequence (Q9H2X9 whole entry, looked up): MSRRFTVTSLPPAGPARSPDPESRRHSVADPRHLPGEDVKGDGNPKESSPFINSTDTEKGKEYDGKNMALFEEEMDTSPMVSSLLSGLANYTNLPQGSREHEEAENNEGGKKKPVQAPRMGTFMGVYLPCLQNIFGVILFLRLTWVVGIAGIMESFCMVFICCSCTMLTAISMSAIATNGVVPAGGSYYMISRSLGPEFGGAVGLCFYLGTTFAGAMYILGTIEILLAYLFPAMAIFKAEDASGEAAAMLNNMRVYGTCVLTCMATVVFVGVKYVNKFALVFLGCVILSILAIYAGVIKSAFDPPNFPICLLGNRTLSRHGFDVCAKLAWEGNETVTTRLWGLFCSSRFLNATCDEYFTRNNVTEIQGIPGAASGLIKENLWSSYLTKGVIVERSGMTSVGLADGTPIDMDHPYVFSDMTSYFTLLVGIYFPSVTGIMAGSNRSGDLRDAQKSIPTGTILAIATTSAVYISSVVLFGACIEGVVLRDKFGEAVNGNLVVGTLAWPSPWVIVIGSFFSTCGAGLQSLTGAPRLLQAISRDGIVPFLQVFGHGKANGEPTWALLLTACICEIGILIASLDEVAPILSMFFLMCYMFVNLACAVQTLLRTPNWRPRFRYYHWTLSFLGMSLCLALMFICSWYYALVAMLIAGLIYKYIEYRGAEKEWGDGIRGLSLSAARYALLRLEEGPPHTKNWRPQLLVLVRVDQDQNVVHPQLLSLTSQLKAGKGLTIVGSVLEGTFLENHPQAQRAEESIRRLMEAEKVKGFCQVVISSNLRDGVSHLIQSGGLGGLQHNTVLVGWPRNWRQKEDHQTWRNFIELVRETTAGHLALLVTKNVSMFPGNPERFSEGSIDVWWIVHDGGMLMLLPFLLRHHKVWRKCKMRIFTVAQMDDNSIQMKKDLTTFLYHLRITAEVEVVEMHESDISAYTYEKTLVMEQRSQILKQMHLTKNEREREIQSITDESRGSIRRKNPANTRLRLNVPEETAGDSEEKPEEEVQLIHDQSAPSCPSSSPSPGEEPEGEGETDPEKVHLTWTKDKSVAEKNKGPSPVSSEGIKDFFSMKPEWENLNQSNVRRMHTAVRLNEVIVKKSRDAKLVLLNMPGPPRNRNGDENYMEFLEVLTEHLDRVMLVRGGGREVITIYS
ABCB6 inh MLPCN: ABCB6 transporter inhibitors, primary screen, K562-ABCB6 cells, flow cytometry, MLPCN library; K562-ABCB6 porphyrin accumulation, 1 h; active compounds read low; ATP-binding cassette sub-family B member 6 (Homo sapiens), Q9NP58; AID 602162, 2011; 360,000 tested, 0.19% active; fluorescence ratio to DMSO, % at 10 µM;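 active = fluorescence ratio to DMSO below 75%, the collection mean minus 3 SD; inconclusive = too few cells collected in the well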;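 note: signal is porphyrin accumulated inside mitochondria; lower ratio means ABCB6 inhibition with less porphyrin fluorescence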
V-ATPase pH: regulators of yeast V-ATPase proton pumping, primary screen, pHLuorin cytosolic pH fluorescence; S. cerevisiae; response, % at 10 µM; 350,000 tested, 0.37% active; AID 504577, 2011; in the data active = response mostly above about 7.3%, no sharp cut-off; inactive = mostly below about 5.4%; note: actives read high
KCC2 secondary: KCC2 modulators in sodium-free buffer, confirmation, cell-based, HEK293 KCC2, thallium flux, secondary assay; shares compounds with Cl transport mod; normalised thallium flux (F/F0 slope) at 10 µM; 3,700 tested, 15% active; AID 1713, 2009; FluoZin2 fluorescence; active compounds read high;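 active = thallium flux slope above the same plate's solvent-only control mean plus 3 SD; inconclusive = the two replicate wells disagree; inactive = no significant difference from solvent-only control wells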
KCC2 bumet counter: thallium flux persisting under bumetanide in KCC2 cells, confirmation, counter-screen for KCC2 modulator project, cell-based, HEK293 KCC2, FluoZin2, secondary assay 3; HEK293-KCC2 + bumetanide/ouabain; active compounds read high; shares compounds with Cl transport mod; 3,700 tested, 49% active; AID 1714, 2009; normalized thallium flux at 10 µM;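 active = thallium entry rate above the same plate's blocked-transporter control wells by more than 3 SD; inconclusive = the two repeat wells disagree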;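 note: raw slope of fluorescence over initial fluorescence between 10 and 20 s after thallium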
KCC2 secondary2: KCC2 modulators without ouabain present, confirmation, cell-based, HEK293 KCC2, thallium flux, FluoZin2, secondary assay 2 | thallium flux FluoZin2 fluorescence; actives lie on both sides; F/F0 rise rate, 10–20 s post-thallium | AID 1715, 2009 | normalized thallium flux at 10 µM | shares compounds with Cl transport mod | 3,700 tested, 23% active;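 active = thallium flux slope more than 3 SD above or below the plate's solvent-only control mean, mostly below; inconclusive = the two repeat wells disagreed; inactive = no significant shift from solvent-only controls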
HEK293 Tl flux: thallium flux modulation in parental HEK cells, confirmation, counter-screen for KCC2 modulator project, cell-based, counterscreen 1; AID 1716, 2009; shares compounds with Cl transport mod; HEK293 parental cells, thallium flux FluoZin2, ouabain; baseline-ratio fluorescence slope, 10–20 s after thallium; 3,700 tested, 46% active; thallium flux rate (normalised fluorescence) at 10 µM;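 active = thallium flux rate significantly above the same plate's solvent-only control wells, beyond their mean plus 3 SD; inconclusive = the two replicate wells gave conflicting results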
KCC2 retest ouab: KCC2 inhibitors and activators, ouabain retest, confirmation, HEK-KCC2 cells. HEK293-KCC2, thallium flux FluoZin2 fluorescence; bidirectional: low = inhibitor, high = activator. 3,700 tested, 48% active. raw Tl+ flux slope (below DMSO = inhibition, above = activation) at 10 µM. AID 1717, 2009. shares compounds with Cl transport mod;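 active = thallium flux slope beyond 3 SD from same-plate DMSO control mean in most replicates, usually higher, sometimes lower; inconclusive = repeat tests gave conflicting results; inactive = no significant difference from controls in most replicates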;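 note: slope of initial-normalized fluorescence between seconds 10 and 20 after thallium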
HEK293 Tl flux2: native HEK Tl+ uptake effects, second counter-screen – HEK cells, counterscreen 2, counter-screen for KCC2 modulator project, confirmation; thallium flux slope at 10 µM; 3,700 tested, 33% active; AID 1718, 2009; HEK293 parental, thallium flux FluoZin-2 fluorescence slope; shares compounds with Cl transport mod;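 active = thallium flux slope above the same plate's solvent-control mean plus 3 SD in both duplicate wells; inconclusive = duplicate wells that disagreed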;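 note: run without ouabain in cells lacking the KCC2 cotransporter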
Of the large screens only hits and unclear results are named; the others gave an inactive call (follow-up assays come after a bar, where shown).

O=C(O)c1cc(-c2ccc(/C=N/N3C(=O)C4C5C=CC(CC5)C4C3=O)o2)ccc1Cl (stereo not given)	Cl transport mod -9.7 | KCC2 secondary inactive | KCC2 bumet counter inconclusive | KCC2 secondary2 inactive | HEK293 Tl flux inactive | KCC2 retest ouab inactive | HEK293 Tl flux2 inactive
C[C@H]1CC[C@@]2(O[C@@H](CCO)C[C@H](O)[C@H]2O)O1	none (no result: p-CIP stab down, Dynein cargo inh, Cl transport mod)
Oc1c(N=NC(=S)Nc2ccccc2F)c2ccccc2n1Cc1ccc(Cl)cc1	none
COCNc1nc(OCC#N)nc(N(C)C)n1	Cl transport mod 7.58 | KCC2 secondary inactive | KCC2 bumet counter inactive | KCC2 secondary2 inactive | HEK293 Tl flux inactive | KCC2 retest ouab inactive | HEK293 Tl flux2 inactive
COc1ccc(N(C(=O)c2ccccc2OC(C)=O)C(C)C2CC2)cc1 (stereo not given)	none
COc1ccc(-c2csc(C(O)c3ccc(F)c(F)c3)n2)cc1 (stereo not given)	none (no result: p-CIP stab down, Dynein cargo inh, Cl transport mod, V-ATPase pH)
O=C(c1coc2ccccc2c1=O)N1CCN(c2cccc(C(F)(F)F)c2)CC1	Cl transport mod -4 | KCC2 secondary inactive | KCC2 bumet counter inactive | KCC2 secondary2 inactive | HEK293 Tl flux inactive | KCC2 retest ouab inactive | HEK293 Tl flux2 inactive
O=C(c1cnc(Cc2c[nH]c3ccccc23)c(I)c1)N1CCCCC1	none (no result: p-CIP stab down, Dynein cargo inh, Cl transport mod, V-ATPase pH)
C=CCn1c(O)c(N=NC(=S)Nc2cccc(OC)c2)c2ccccc21	Cl transport mod 70.7 | KCC2 secondary 0.0202 | KCC2 bumet counter 0.109 | KCC2 secondary2 inactive | HEK293 Tl flux 0.041 | KCC2 retest ouab 0.0521 | HEK293 Tl flux2 0.0134
Cn1c(SCc2c(Cl)cccc2Cl)nnc1-c1cccs1	Cl transport mod -4.6 | KCC2 secondary inactive | KCC2 bumet counter inactive | KCC2 secondary2 inactive | HEK293 Tl flux inconclusive | KCC2 retest ouab inconclusive | HEK293 Tl flux2 inactive
O=C(Nc1ccc(N2CCN(c3ncccc3C(F)(F)F)CC2)nc1)c1cccs1	none
O=C(CCCSc1nc2sc3c(c2c(=O)[nH]1)CCC3)NCCO	Cl transport mod -4.2 | KCC2 secondary inactive | KCC2 bumet counter inactive | KCC2 secondary2 inactive | HEK293 Tl flux inactive | KCC2 retest ouab inactive | HEK293 Tl flux2 inactive
CC(=O)c1cc(NC(=O)c2ccc(Cl)cc2)c(=O)oc1/C=C/N(C)C	Cl transport mod -3.02 | KCC2 secondary inconclusive | KCC2 bumet counter -0.0026 | KCC2 secondary2 0.0205 | HEK293 Tl flux 0.0027 | KCC2 retest ouab 0.00804 | HEK293 Tl flux2 0.00481
Cc1cc(NC(=O)CSc2nc(C(C)C)nc3sc(C)c(C)c23)no1	Cl transport mod 9.3 | KCC2 secondary inconclusive | KCC2 bumet counter 0.034 | KCC2 secondary2 inactive | HEK293 Tl flux 0.017 | KCC2 retest ouab inconclusive | HEK293 Tl flux2 0.012
COc1ccc(N2CCN(C(=O)CCc3nnc4ccc(N5CCC(C)CC5)nn34)CC2)cc1	none (no result: Dynein cargo inh, Cl transport mod)
Cc1nc(C(=O)NNC(=O)c2cccc(Cl)c2)c(C(F)(F)F)o1	Cl transport mod 11 | KCC2 secondary 0.013 | KCC2 bumet counter 0.019 | KCC2 secondary2 inactive | HEK293 Tl flux inconclusive | KCC2 retest ouab inactive | HEK293 Tl flux2 0.011
O=C(C=Cc1ccccc1)c1c[nH]c2ccccc2c1=O	none (no result: p-CIP stab down, Dynein cargo inh, Cl transport mod)
Oc1c(C(c2cccs2)N2CCN(c3ccccc3)CC2)ccc2cccnc12 (stereo not given)	none (no result: ABCB6 inh MLPCN, V-ATPase pH)
COCCNc1nc(NCCN2CCNC2=O)c2sc(-c3ccccc3)cc2n1	none (no result: p-CIP stab down, Dynein cargo inh, Cl transport mod, V-ATPase pH)
CC1=C(/C=C/C(C)=N\NC(=O)c2ccncc2)C(C)(C)CCC1	Cl transport mod 15 | KCC2 secondary inactive | KCC2 bumet counter 0.032 | KCC2 secondary2 inconclusive | HEK293 Tl flux 0.024 | KCC2 retest ouab 0.033 | HEK293 Tl flux2 0.026
O=C(NCCN1CCC(n2c(=O)[nH]c3ccccc32)CC1)c1cccc(Cl)c1	none (no result: p-CIP stab down, Dynein cargo inh, Cl transport mod, V-ATPase pH)
C=CCn1c(O)c(N=Nc2ccccc2)c2ccccc21	none (no result: Dynein cargo inh, Cl transport mod)
O=C(N/N=C/c1ccc2c(c1)OCO2)c1ccc2ccccc2n1	Cl transport mod 4.9 | KCC2 secondary inactive | KCC2 bumet counter 0.018 | KCC2 secondary2 inactive | HEK293 Tl flux 0.012 | KCC2 retest ouab 0.02 | HEK293 Tl flux2 0.016
O=C(NC1CCCC1)NS(=O)(=O)c1ccccc1Cl	Cl transport mod 5.7 | KCC2 secondary inactive | KCC2 bumet counter inactive | KCC2 secondary2 inactive | HEK293 Tl flux inactive | KCC2 retest ouab inactive | HEK293 Tl flux2 inactive
Cc1ccc(CNC(=O)c2cc(COc3c(F)cccc3F)on2)s1	none (no result: Cl transport mod) | KCC2 secondary inactive | KCC2 bumet counter inactive | KCC2 secondary2 inactive | HEK293 Tl flux inactive | KCC2 retest ouab 0.015 | HEK293 Tl flux2 inactive
CN(C)S(=O)(=O)c1cccc(NC(=O)CSc2ncnc3ccccc23)c1	none
CCN(CC)c1ccc(/C=C/C(=O)c2cccnc2)cc1	none (no result: Cl transport mod)
CCCCC1(CC)SCC(=O)NC1=O (stereo not given)	none (no result: p-CIP stab down, Dynein cargo inh, Cl transport mod)
CCC(=O)Nc1nc(-c2ccc3c(c2)OCCO3)cs1	none (no result: Cl transport mod)
CN(CC(=O)N1CC=C(c2ccccc2)CC1)S(=O)(=O)c1ccc2c(c1)c(=O)n(C)c(=O)n2C	Cl transport mod -3.87 | KCC2 secondary inactive | KCC2 bumet counter inconclusive | KCC2 secondary2 inactive | HEK293 Tl flux inactive | KCC2 retest ouab inactive | HEK293 Tl flux2 inactive
